According to ChEMBL document CHEMBL1148335, “Design and synthesis of potent inhibitors of the malaria aspartyl proteases plasmepsin I and II. Use of solid-phase synthesis to explore novel statine motifs” (J Med Chem, 2004):

Legend:
Plasmodium falciparum [1] = assay: Growth inhibition of Plasmodium falciparum infected human erythrocytes at 5 uM; assay type: functional
Method in brief: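 P. falciparum clone 3D7 was used as a highly synchronous early-trophozoite culture at ~1% haematocrit and 1% parasitaemia, with [3H]hypoxanthine at 10 µCi/ml. Compound was added at 1–5 µM final, with DMSO at most 1% v/v. Cultures grew 37 °C, 30 h, to schizonts, then were harvested onto filters for β-counting. Radioactivity was expressed relative to DMSO-only wells, from four independent experiments.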

Plasmepsin II = Plasmepsin II (Plasmodium falciparum, UniProt P46925); assay: In vitro inhibition of aspartic protease plasmepsin (Plm) II of Plasmodium falciparum
Chain of Plasmepsin II (P46925 whole entry): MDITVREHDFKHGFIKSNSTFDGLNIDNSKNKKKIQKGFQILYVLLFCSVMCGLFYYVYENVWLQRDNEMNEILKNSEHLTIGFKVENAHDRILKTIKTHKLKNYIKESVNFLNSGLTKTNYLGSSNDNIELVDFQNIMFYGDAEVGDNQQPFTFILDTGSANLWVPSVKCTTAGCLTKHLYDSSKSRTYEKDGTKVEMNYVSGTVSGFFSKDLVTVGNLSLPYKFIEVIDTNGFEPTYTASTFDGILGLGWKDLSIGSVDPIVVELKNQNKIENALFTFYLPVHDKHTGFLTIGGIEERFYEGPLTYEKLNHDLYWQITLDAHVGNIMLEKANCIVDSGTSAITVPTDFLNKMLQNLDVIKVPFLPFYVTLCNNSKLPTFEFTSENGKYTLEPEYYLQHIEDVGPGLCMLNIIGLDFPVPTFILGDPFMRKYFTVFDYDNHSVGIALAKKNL
Method in brief: (§1)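 Fluorogenic DABCYL-Glu-Arg-Nle-Phe-Leu-Ser-Phe-Pro-EDANS substrate at 3 µM in 100 mM sodium acetate pH 4.5, 10% glycerol, 0.01% Tween 20. Inhibitors were serially diluted in DMSO and added just before substrate, at 1% final DMSO. Fluorescence increase was read over a linear 10 min. IC50 came from a competitive Langmuir fit, and Ki = IC50/(1+[S]/Km), with Km from Michaelis-Menten.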

Cathepsin D = Cathepsin D (Homo sapiens, UniProt P07339); assay: In vitro inhibition of human liver cathepsin D.; method in brief: as §1
Chain of Cathepsin D (P07339 65-162 limits assumed): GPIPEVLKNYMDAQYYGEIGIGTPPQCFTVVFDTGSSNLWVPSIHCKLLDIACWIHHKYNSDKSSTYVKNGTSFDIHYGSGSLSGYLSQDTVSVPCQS
Chain of Cathepsin D (P07339 169-412 limits assumed): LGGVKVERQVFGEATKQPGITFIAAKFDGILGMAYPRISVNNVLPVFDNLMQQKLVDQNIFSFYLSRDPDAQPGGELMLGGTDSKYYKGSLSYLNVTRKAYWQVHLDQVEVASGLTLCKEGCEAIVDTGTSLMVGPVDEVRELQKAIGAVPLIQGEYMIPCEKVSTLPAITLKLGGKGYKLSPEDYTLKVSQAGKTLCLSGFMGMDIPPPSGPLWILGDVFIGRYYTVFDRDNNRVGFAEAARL

Plasmepsin I = Plasmepsin I (Plasmodium falciparum, UniProt P39898); assay: In vitro inhibition of aspartic protease plasmepsin-1 (Plm) of Plasmodium falciparum.; method in brief: as §1
Chain of Plasmepsin I (P39898 whole entry): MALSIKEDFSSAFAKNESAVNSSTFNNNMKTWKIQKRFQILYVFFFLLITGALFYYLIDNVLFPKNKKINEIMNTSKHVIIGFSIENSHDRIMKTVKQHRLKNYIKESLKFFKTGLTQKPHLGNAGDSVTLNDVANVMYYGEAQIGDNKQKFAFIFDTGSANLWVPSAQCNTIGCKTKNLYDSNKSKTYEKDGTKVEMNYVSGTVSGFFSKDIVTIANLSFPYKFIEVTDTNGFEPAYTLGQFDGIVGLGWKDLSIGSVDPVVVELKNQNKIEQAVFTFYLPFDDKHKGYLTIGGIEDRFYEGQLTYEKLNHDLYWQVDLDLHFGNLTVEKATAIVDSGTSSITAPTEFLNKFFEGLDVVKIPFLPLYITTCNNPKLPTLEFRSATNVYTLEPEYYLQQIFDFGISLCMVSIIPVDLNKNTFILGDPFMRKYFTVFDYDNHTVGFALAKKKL

Plasmodium falciparum [2] = assay: Growth inhibition of Plasmodium falciparum infected human erythrocytes at 20 uM; assay type: functional

Row | SMILES | Ki (Plasmepsin II) [µM] | Ki (Cathepsin D) [µM] | Ki (Plasmepsin I) [µM] | inhibition at 5 µM (Plasmodium falciparum [1]) [%] | inhibition at 20 µM (Plasmodium falciparum [2]) [%]
1 | O=C(C[C@H](O)[C@H](COCc1ccc(Br)cc1)NC(=O)c1c(F)cc(F)cc1F)NC1CCCCC1 | 0.23 | > 5.9 | 0.822 |  | 
2 | CC(C)[C@H](NC(=O)c1ccccn1)C(=O)N[C@@H](COCc1ccc(Br)cc1)[C@@H](O)CC(=O)NCc1ccc(C#N)cc1 | 0.256 | 0.623 | 0.053 |  | 
3 | COc1cccc(CCNC(=O)C[C@H](O)[C@H](COCc2ccc(Br)cc2)NC(=O)c2c(F)cc(F)cc2F)c1 | 0.39 | > 5.9 | 0.619 |  | 
4 | CC(C)[C@H](NC(=O)c1ccccn1)C(=O)N[C@@H](COCc1ccc(Br)cc1)[C@@H](O)CC(=O)NC1CCCCC1 | 0.025 | 0.217 | 0.0041 | 21 | 
5 | CCCCNC(=O)C[C@H](O)[C@H](COCc1ccc(Br)cc1)NC(=O)[C@@H](NC(=O)c1ccccn1)C(C)C | 0.068 | 0.473 | 0.0081 |  | 
6 | CC(C)C[C@H](NC(=O)[C@H](C)NC(=O)C[C@H](O)[C@H](Cc1ccccc1)NC(=O)[C@@H](NC(=O)c1ccccn1)C(C)C)C(N)=O |  |  |  |  | 54
7 | COCCCNC(=O)C[C@H](O)[C@H](COCc1ccc(Br)cc1)NC(=O)[C@@H](NC(=O)c1ccccn1)C(C)C | 0.248 | > 4 | 0.049 |  | 
8 | CC(C)C[C@H](NC(=O)[C@H](C)NC(=O)C[C@H](O)[C@H](CCc1ccccc1)NC(=O)[C@@H](NC(=O)c1ccccn1)C(C)C)C(N)=O | 0.046 | 0.98 | 0.027 | 41 | 
9 | CC(C)[C@H](NC(=O)c1ccccn1)C(=O)N[C@@H](COCc1ccc(Br)cc1)[C@@H](O)CC(=O)NCCNc1ccccc1 | 0.074 | 0.265 | 0.0089 | 25 | 
10 | COc1cccc(CCNC(=O)C[C@H](O)[C@H](COCc2ccc(Br)cc2)NC(=O)[C@@H](NC(=O)c2ccccn2)C(C)C)c1 | 0.029 | 0.14 | 0.0067 | 25 | 
11 | CC(C)[C@H](NC(=O)c1ccccn1)C(=O)N[C@@H](COCc1ccc(Br)cc1)[C@@H](O)CC(=O)NCCCc1ccccc1 | 0.03 | 0.459 | 0.0054 |  | 

Second part, led by results:

Row | Ki (Plasmepsin II) [µM] | Ki (Cathepsin D) [µM] | Ki (Plasmepsin I) [µM] | SMILES | inhibition at 5 µM (Plasmodium falciparum [1]) [%] | inhibition at 20 µM (Plasmodium falciparum [2]) [%]
12 | 0.139 | 0.052 | 0.057 | CC(C)C[C@H](NC(=O)[C@H](C)NC(=O)C[C@H](O)[C@H](COCc1ccc(Br)cc1)NC(=O)C(c1ccccc1)c1ccccc1)C(N)=O | 10 | 
13 | 0.348 | 0.035 | 0.024 | CC(C)C[C@H](NC(=O)[C@H](C)NC(=O)C[C@H](O)[C@H](COCc1ccc(Br)cc1)NC(=O)Cc1cccs1)C(N)=O |  | 
14 | 0.091 | 1.81 | 0.032 | CC(C)C[C@H](NC(=O)[C@H](C)NC(=O)C[C@H](O)[C@H](COCc1ccc(Br)cc1)NC(=O)c1ccc(Cl)c(Cl)c1)C(N)=O |  | 
15 | 0.015 | 0.041 | 0.0064 | CC(C)C[C@H](NC(=O)[C@H](C)NC(=O)C[C@H](O)[C@H](COCc1ccc(Br)cc1)NC(=O)[C@H](NC(=O)c1ccccn1)C(C)C)C(N)=O | 50 | 
16 | 0.144 | 0.322 | 0.059 | CC(C)C[C@H](NC(=O)[C@H](C)NC(=O)C[C@H](O)[C@H](COCc1ccc(Br)cc1)NC(=O)[C@@H]1Cc2ccccc2N1)C(N)=O | 16 | 
17 | 0.284 | 0.1 | 0.04 | CC(C)C[C@H](NC(=O)[C@H](C)NC(=O)C[C@H](O)[C@H](COCc1ccc(Br)cc1)NC(=O)CC(c1ccccc1)c1ccccc1)C(N)=O |  | 
18 | 0.0022 | 0.0049 | 0.0005 | CC(C)C[C@H](NC(=O)[C@H](C)NC(=O)C[C@H](O)[C@H](COCc1ccc(Br)cc1)NC(=O)[C@@H](NC(=O)c1ccccn1)C(C)C)C(N)=O |  | 
19 | 0.011 | 0.041 | 0.0054 | CC(C)C[C@H](NC(=O)[C@H](C)NC(=O)C[C@H](O)[C@H](COCc1ccccc1)NC(=O)[C@@H](NC(=O)c1ccccn1)C(C)C)C(N)=O | 37 | 
20 | 0.01 | > 4 | 0.0034 | CC(C)C[C@H](NC(=O)[C@H](C)NC(=O)C[C@H](O)[C@H](COCc1ccc(Br)cc1)NC(=O)c1c(F)cc(F)cc1F)C(N)=O |  | 
21 | 0.131 | > 5.9 | 0.029 | CC(C)C[C@H](NC(=O)[C@H](C)NC(=O)C[C@H](O)[C@H](COCc1ccc(Br)cc1)NC(=O)c1ccc2c(c1)OCO2)C(N)=O |  | 
22 | 0.041 | 0.586 | 0.0039 | CC(C)[C@H](NC(=O)c1ccccn1)C(=O)N[C@@H](COCc1ccc(Br)cc1)[C@@H](O)CC(=O)NCc1ccccc1 |  | 
